Drawing on ChEMBL document CHEMBL4390653, “Potential anti-herpes and cytotoxic action of novel semisynthetic digitoxigenin-derivatives” (Eur J Med Chem, 2019), this text covers selectivity ratio, IC50 and CC50 for seven compounds.

Series [1] in a line: Selectivity index, ratio of Cytotoxicity against African green monkey Vero cells assessed as reduction in cell viability after 48 hrs by SRB assay to Antiviral activity against Herpes simplex virus 2-333 infected in African green monkey Vero cells assessed as inhibition of viral replication after 48 hrs by naphthol blue-black staining-based plaque reduction assay. It is filed as toxicity. The settings on record: Vero cells infected with HSV-2 333, read-out: Ratio CC50/IC50. In a few lines: (§1)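 Selectivity index = CC50 in Vero cells (SRB, 48 h) divided by plaque-reduction IC50 for the same virus strain.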
A general note: The SRB assay estimates cell density from bound dye.

Series [2] has as its system LNCaP. As to the kind of experiment: Cytotoxicity against human LNCAP cells assessed as inhibition of cell viability after 48 hrs by SRB assay. It is filed as functional, cell-based. In a few lines: (§2)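 Cells seeded at 2.5 × 10^4 per well and exposed to a concentration range for 48 h, then SRB total-protein stain. PC3 grown in phenol-red-free DMEM with 1% glutamine; LNCaP in phenol-red-free RPMI 1640 with glutamine and non-essential amino acids. HCT-8 and H460 in RPMI 1640. MRC-5 (plus glutamine and non-essential amino acids) and primary gingival fibroblasts in DMEM. All media had 10% FBS, 37 °C, 5% CO2. Paclitaxel was the reference. IC50 versus untreated controls by nonlinear regression, three independent experiments.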

Series [3] deals with HCT-8. As to the kind of experiment: Cytotoxicity against human HCT8 cells assessed as inhibition of cell viability after 48 hrs by SRB assay. It is filed as functional, cell-based. To be noted: HCT-8, 48 h. In a few lines:
as §2

For series [4], the system named is Human alphaherpesvirus 1. In words: Antiviral activity against acyclovir-resistant Herpes simplex virus 1 29-R infected in African green monkey Vero cells assessed as inhibition of viral replication after 48 hrs by naphthol blue-black staining-based plaque reduction assay. It is filed as functional, organism-based. In a few lines:
(§3)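 Vero cells in MEM with 10% FBS, 37 °C, 5% CO2. Confluent monolayers (2.5 × 10^5 cells/well) infected with about 100 PFU for 1 h at 37 °C. Non-cytotoxic concentrations were added after infection. Cells were then PBS-washed and overlaid with MEM plus 1.5% carboxymethylcellulose, with or without compound, for 48 h. Fixed, naphthol blue-black stained, plaques counted under a stereomicroscope. IC50 versus untreated controls by nonlinear regression; mean of three independent experiments.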
(Plaques are areas of infected cells; plaque reduction assays count them against a control.)

Series [5] in a line: Selectivity index, ratio of Cytotoxicity against African green monkey Vero cells assessed as reduction in cell viability after 48 hrs by SRB assay to Antiviral activity against acyclovir-sensitive Herpes simplex virus 1 KOS infected in African green monkey Vero cells assessed as inhibition of viral replication after 48 hrs by naphthol blue-black staining-based plaque reduction assay. It is filed as toxicity. The settings on record: Vero cells infected with HSV-1 KOS, read-out: Ratio CC50/IC50. In a few lines:
as §1

Series [6] deals with Human alphaherpesvirus 2. In words: Antiviral activity against Herpes simplex virus 2-333 infected in African green monkey Vero cells assessed as inhibition of viral replication after 48 hrs by naphthol blue-black staining-based plaque reduction assay. To be noted: Human alphaherpesvirus 2, 333, Vero. It is filed as functional, organism-based. In a few lines: as §3
Series [7] concerns Human alphaherpesvirus 1. As to the kind of experiment: Antiviral activity against acyclovir-sensitive Herpes simplex virus 1 KOS infected in African green monkey Vero cells assessed as inhibition of viral replication after 48 hrs by naphthol blue-black staining-based plaque reduction assay. It is filed as functional, organism-based. The settings on record: Human alphaherpesvirus 1, strain KOS. In a few lines: as §3

Series [8] concerns A549. As to the kind of experiment: Cytotoxicity against human A549 cells assessed as inhibition of cell viability after 48 hrs by SRB assay. It is filed as functional, cell-based. To be noted: A549, 48 h.
The nature of series [9]: Cytotoxicity against African green monkey Vero cells assessed as reduction in cell viability after 48 hrs by SRB assay. The settings on record: chlorocebus sabaeus. It is filed as cell-based. In a few lines: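 Vero cells in MEM with 10% FBS, seeded at 2.5 × 10^4 cells/well. Exposed to a range of concentrations for 48 h at 37 °C, 5% CO2, then sulforhodamine B total-protein staining. CC50 is the concentration reducing viability by 50% versus untreated controls, from nonlinear regression; mean ± SD of three independent experiments.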

Series [10] relates to PC-3. As to the kind of experiment: Cytotoxicity against human PC3 cells assessed as inhibition of cell viability after 48 hrs by SRB assay. It is filed as functional, cell-based. The settings on record: PC-3, 48 h. In a few lines: as §2
The nature of series [11]: Selectivity index, ratio of Cytotoxicity against African green monkey Vero cells assessed as reduction in cell viability after 48 hrs by SRB assay to Antiviral activity against acyclovir-resistant Herpes simplex virus 1 29-R infected in African green monkey Vero cells assessed as inhibition of viral replication after 48 hrs by naphthol blue-black staining-based plaque reduction assay. It is filed as toxicity. The settings on record: Vero cells infected with HSV-1 29-R, read-out: Ratio CC50/IC50. In a few lines: as §1

Setting [12] is: Human alphaherpesvirus 1, 29-R, Vero, 48 h, read-out: IC50.

A value given as a limit tells only on which side of the number the result lay.

The IC50 is the concentration at which inhibition is half-maximal. Usually CC50 stands for the concentration at which the toxic effect on the cells reaches its halfway point. On to `C[C@]12CC[C@H](n3cc(CO[C@@H]4O[C@H](CO)[C@@H](O)[C@H](O)[C@H]4O)nn3)C[C@H]1CC[C@@H]1[C@@H]2CC[C@]2(C)[C@@H](C3=CC(=O)OC3)CC[C@]12O`, for which the figures for the selectivity ratio at 48 h in series [1], in [5] and in [11] were above 140, above 108 and above 111, respectively. Further, the IC50 in series [2] is 4.69 µM; in [3] it was 3.7 µM; in [4] (setting [12]), 2.71 µM; in series [6], 2.14 µM; in [7] it was 2.79 µM; in [8], 2.03 µM. For the same compound, the IC50 in [10] was determined as 2.35 µM. Besides, the CC50 at 48 h in [9] was above 300 µM.
On to `CC(=O)OC[C@H]1O[C@@H](OCc2cn([C@H]3CC[C@@]4(C)[C@H](CC[C@@H]5[C@@H]4CC[C@]4(C)[C@@H](C6=CC(=O)OC6)CC[C@]54O)C3)nn2)[C@H](OC(C)=O)[C@@H](OC(C)=O)[C@@H]1OC(C)=O`, for which the selectivity ratio at 48 h in series [1] was 75.1; in [5], 45.5; in series [11] it was 135. Further, the concentration for half-maximal inhibition (IC50) was found to be 7.32 µM in series [2]; 3.57 µM in series [3]; 2.11 µM in [4] (setting [12]); 3.8 µM in [6]; 6.27 µM in series [7]; 3.74 µM in series [8]. Moreover, in series [10], the IC50 was found to be 7.05 µM. Further, the CC50 at 48 h in series [9] is 286 µM.
In the case of `C[C@]12CC[C@H](n3cc(CO[C@@H]4O[C@H](CO)[C@H](O)[C@H](O)[C@H]4O)nn3)C[C@H]1CC[C@@H]1[C@@H]2CC[C@]2(C)[C@@H](C3=CC(=O)OC3)CC[C@]12O`, the selectivity ratio at 48 h in [1] was 234; in series [5], 296; in series [11], 315. Further, the IC50 in series [2] is 7.49 µM; in [3], 2.58 µM; in series [4] (setting [12]), 0.92 µM; in series [6] it was 1.24 µM; in series [7] it was 0.98 µM; in [8] it was 2.19 µM. Moreover, the IC50 in [10] amounted to 2.75 µM. In addition, the CC50 at 48 h in series [9] came out at 290 µM.
With `C[C@]12CC[C@H](NC(=O)CBr)C[C@H]1CC[C@@H]1[C@@H]2CC[C@]2(C)[C@@H](C3=CC(=O)OC3)CC[C@]12O`, the concentration for half-maximal inhibition (IC50) in [2] was found to be 3.42 µM; in [3], 1.74 µM; in [8], 1.4 µM; in series [10], 1.7 µM. Also, the 50% cytotoxic concentration (CC50) at 48 h in series [9] amounted to 36.1 µM.
The like results for `CC(=O)OC[C@H]1O[C@@H](OCc2cn([C@H]3CC[C@@]4(C)[C@H](CC[C@@H]5[C@@H]4CC[C@]4(C)[C@@H](C6=CC(=O)OC6)CC[C@]54O)C3)nn2)[C@H](OC(C)=O)[C@@H](OC(C)=O)[C@H]1OC(C)=O` were, in that order, 11.3 µM, 5.91 µM, 3.94 µM, 6.23 µM and 216 µM.
Regarding `CC(=O)OC[C@H]1O[C@H](O[C@H]2[C@H](OC(C)=O)[C@@H](OC(C)=O)[C@H](OCc3cn([C@H]4CC[C@@]5(C)[C@H](CC[C@@H]6[C@@H]5CC[C@]5(C)[C@@H](C7=CC(=O)OC7)CC[C@]65O)C4)nn3)O[C@@H]2COC(C)=O)[C@H](OC(C)=O)[C@@H](OC(C)=O)[C@@H]1OC(C)=O`, the figures for the selectivity ratio at 48 h in series [1], in [5] and in series [11] were 18.5, 6.86 and 5.42, respectively. Also, the IC50 was 23.8 µM in [2]; 9.51 µM in series [3]; 33.4 µM in series [4] (setting [12]); 9.75 µM in [6]; 26.3 µM in series [7]; 12 µM in series [8]. Further, in series [10], the IC50 turned out to be 29.5 µM. Further, the CC50 at 48 h in [9] came to 181 µM.
For the compound `Nc1nc2c(ncn2COCCO)c(=O)[nH]1` [ACYCLOVIR], the selectivity ratio at 48 h was above 619 in [1] and above 1450 in series [5]. In addition, the figures for the IC50 entry in series [4] (vero), in series [6] and in series [7] were “Not Active”, 3.23 µM and 1.38 µM, respectively. The CC50 at 48 h in series [9] is above 2000 µM.
